The values below come from article PMC8374356 (Biochemistry and Biophysics Reports, 2021).

Holding throughout (type): cell-based, mouse
In one data set the test system is AIF. Description: AIF nuclear translocation by immunocytochemistry. The settings on record: HT22 cells, 2 mM glutamate alone for up to 18 h.
For data set [1], the system named is HT22 cells. Description: TUNEL assay of glutamate-induced oxytosis. The note with it: 2 mM glutamate alone for 18 h, normalized by nuclei count.
Data set [2] has as its system HT22 cells. Description: Cell morphology by phase contrast microscopy. The settings on record: 50 μM peptide or 2 mM glutamate (positive control), 24 h.
The test system of data set [3] is HT22 cells. Description: Immunofluorescent staining of ssDNA. The settings on record: 2 mM glutamate alone for 18 h. The method, boiled down: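 HT22 cells on cover glass (5 × 10⁴ cells/well, 24 h) exposed to 2 mM L-glutamate in fresh medium for 18 h. Fixed in 4% paraformaldehyde (pH 7.4, 4 °C, 30 min), acetone-permeabilised, goat-serum blocked. Rabbit anti-ssDNA (1:200, 4 °C overnight), Alexa 594 secondary with DAPI. Confocal imaging; ssDNA-positive cells counted over total nuclei. At least three repeats, mean ± SD, ANOVA/Tukey-Kramer.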

For the compound `N[C@@H](CCC(=O)O)C(=O)O` [glutamate, L-glutamate], the AIF localization entry in the data set on AIF was “induced diffuse localization of AIF in both cytoplasm and nucleus”. Besides, the TUNEL-positive cells result in the data set on HT22 cells [1] is given as “up to 73%”. In addition, in the data set on HT22 cells [2], the cell morphology result is “induced cell detachment and shrinkage”. The compound also had a ssDNA-positive cells with HT22 cells [3] of 40%.
